Source: ChEMBL document CHEMBL3232980, “Studies on the antiproliferative effects of tropolone derivatives in Jurkat T-lymphocyte cells” (2014)
The source made the active and inactive calls. No cut-off for these calls is given here.

How the values were obtained:
Jurkat [1] = test: Induction of apoptosis in human Jurkat cells assessed as cell death at 10 uM after 24 hrs by annexin V-FITC/propidium iodide staining-based FACS flow cytometric analysis (reference value: 0.348%); type: functional
How it was run: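 ~1×10^6 log-phase Jurkat cells (RPMI 1640, 10% FBS, pen/strep, L-glutamine) treated in 6-well plates; untreated wells as controls. Cells washed in cold PBS and resuspended in annexin-binding buffer (10 mM HEPES, 140 mM NaCl, 2.5 mM CaCl2, pH 7.4). Stained with fluorescein-annexin V plus PI and read by flow cytometry. Gates: live A−/PI−, early apoptotic A+/PI−, late apoptotic/necrotic A+/PI+.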

Jurkat [2] = test: Cell cycle arrest in human Jurkat cells assessed as accumulation at G1-phase at 10 uM after 36 hrs by propidium iodide staining-based flow cytometric analysis (reference value: 59.10%); type: functional
Jurkat [3] = test: Cell cycle arrest in human Jurkat cells assessed as accumulation at S-phase at 10 uM after 36 hrs by propidium iodide staining-based flow cytometric analysis (reference value: 23%); type: functional
Jurkat [4] = test: Cell cycle arrest in human Jurkat cells assessed as accumulation at G0/G1-phase at 10 uM after 12 hrs by propidium iodide staining-based flow cytometric analysis (reference value: 4.16%); type: functional
Jurkat [5] = test: Induction of apoptosis in human Jurkat cells assessed as caspase 3/7 activation at 10 uM after 12 hrs by luminescence assay (reference value: 69,935 +/- 7003.63 no unit); type: functional
Jurkat [6] = test: Induction of apoptosis in human Jurkat cells assessed as caspase 3/7 activation at 10 uM after 24 hrs by luminescence assay (reference value: 136,627 +/- 31846.96 no unit); type: functional
Jurkat [7] = test: Cell cycle arrest in human Jurkat cells assessed as accumulation at G2/M-phase at 10 uM after 24 hrs by propidium iodide staining-based flow cytometric analysis (reference value: 14.30%); type: functional
Jurkat [8] = test: Cell cycle arrest in human Jurkat cells assessed as accumulation at G0/G1-phase at 10 uM after 24 hrs by propidium iodide staining-based flow cytometric analysis (reference value: 2.39%); type: functional
Jurkat [9] = test: Cell cycle arrest in human Jurkat cells assessed as accumulation at G1-phase at 10 uM after 12 hrs by propidium iodide staining-based flow cytometric analysis (reference value: 65%); type: functional
Jurkat [10] = test: Induction of apoptosis in human Jurkat cells assessed as caspase 8 responsive cells level at 10 uM after 24 hrs by FACS flow cytometric analysis (reference value: 0.32%); type: functional
Jurkat [11] = test: Cell cycle arrest in human Jurkat cells assessed as accumulation at G1-phase at 10 uM after 24 hrs by propidium iodide staining-based flow cytometric analysis (reference value: 60.90%); type: functional
Jurkat [12] = test: Induction of apoptosis in human Jurkat cells assessed as early apoptotic cells at 10 uM after 24 hrs by annexin V-FITC/propidium iodide staining-based FACS flow cytometric analysis (reference value: 0.32%); type: functional
How it was run: (§1)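 About 1 × 10^6 log-phase Jurkat cells treated in 6-well plates; untreated controls. Cells washed in cold PBS and resuspended in annexin-binding buffer (10 mM HEPES, 140 mM NaCl, 2.5 mM CaCl2, pH 7.4). Stained with FITC-annexin V plus propidium iodide, then gated by flow cytometry: live (AnnV−/PI−), early apoptotic (AnnV+/PI−), late apoptotic/necrotic (AnnV+/PI+).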

Jurkat [13] = test: Cell cycle arrest in human Jurkat cells assessed as accumulation at G2/M-phase at 10 uM after 12 hrs by propidium iodide staining-based flow cytometric analysis (reference value: 10%); type: functional
Jurkat [14] = test: Induction of apoptosis in human Jurkat cells assessed as caspase 3/7 activation at 10 uM after 48 hrs by luminescence assay (reference value: 109,510 +/- 4710.453 no unit); type: functional
Jurkat [15] = test: Cell cycle arrest in human Jurkat cells assessed as accumulation at G2/M-phase at 10 uM after 36 hrs by propidium iodide staining-based flow cytometric analysis (reference value: 14.20%); type: functional
Jurkat [16] = test: Induction of apoptosis in human Jurkat cells assessed as caspase 3/7 activation at 10 uM after 6 hrs by luminescence assay (reference value: 59,417 +/- 10002.74 no unit); type: functional
Jurkat [17] = test: Cell cycle arrest in human Jurkat cells assessed as accumulation at S-phase at 10 uM after 24 hrs by propidium iodide staining-based flow cytometric analysis (reference value: 20.90%); type: functional
Jurkat [18] = test: Induction of apoptosis in human Jurkat cells assessed as viable cells at 10 uM after 24 hrs by annexin V-FITC/propidium iodide staining-based FACS flow cytometric analysis (reference value: 99.3%); type: functional; settings: read-out: Activity; how it was run: as §1
Jurkat [19] = test: Cell cycle arrest in human Jurkat cells assessed as accumulation at S-phase at 10 uM after 12 hrs by propidium iodide staining-based flow cytometric analysis (reference value: 19.5%); type: functional
Jurkat [20] = test: Induction of apoptosis in human Jurkat cells assessed as late apoptotic cells at 10 uM after 24 hrs by annexin V-FITC/propidium iodide staining-based FACS flow cytometric analysis (reference value: 0.0401%); type: functional; how it was run: as §1
Jurkat [21] = test: Cell cycle arrest in human Jurkat cells assessed as accumulation at G0/G1-phase at 10 uM after 36 hrs by propidium iodide staining-based flow cytometric analysis (reference value: 1.80%); type: functional
[22] = biological target: T1, Histone deacetylase (Homo sapiens) (UniProt Q13547+O15379+Q9UBN7+Q92769+Q9UQL6+Q8WUI4+Q9BY41+Q96DB2+P56524+Q9UKV0+Q969S8); settings: Jurkat
[23] = biological target: T1, Histone deacetylase (Homo sapiens); settings: Jurkat; remark: listed apart in the source
[24] = biological target: T1, Histone deacetylase (Homo sapiens); settings: Jurkat, at 10 µM
Jurkat [25] = test: Increase in p21 protein expression in human Jurkat cells at 10 to 50 uM after 24 hrs by FACS flow cytometric analysis; type: functional, cell-based
How it was run: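 Jurkat cells (~1 × 10^6, log phase) treated 24 h at 10 or 50 µM; no-inhibitor controls. Fixed in 4% PFA for 20 min, held overnight at 4°C in 5% BSA/PBS, permeabilized with 0.5% Triton X-100, blocked with 10% goat serum. Stained with anti-p21 (1:100) and FITC secondary (1:1000). Read-out was geometric mean fluorescence intensity by flow cytometry.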

Jurkat [26] = test: Increase in p21 mRNA level in human Jurkat cells at 10 to 50 uM after 24 hrs by quantitative RT-PCR analysis; type: functional, cell-based
How it was run: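 Roughly 5 × 10^6 Jurkat cells treated 24 h at 10 and 50 µM; untreated cells served as controls. RNA extracted with Trizol, and 2 µg reverse-transcribed. p21 and beta-actin quantified by TaqMan real-time PCR, run in triplicate.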

SMILES | Activity (Jurkat [1]) [%] | Activity (Jurkat [2]) [%] | Activity (Jurkat [3]) [%] | Activity (Jurkat [4]) [%] | RLU (Jurkat [5]) | RLU (Jurkat [6]) | Activity (Jurkat [7]) [%] | Activity (Jurkat [8]) [%] | Activity (Jurkat [9]) [%] | Activity (Jurkat [10]) [%] | Activity (Jurkat [11]) [%] | Activity (Jurkat [12]) [%] | Activity (Jurkat [13]) [%] | RLU (Jurkat [14]) | Activity (Jurkat [15]) [%] | RLU (Jurkat [16]) | Activity (Jurkat [17]) [%] | viability at 10 µM (Jurkat [18]) [%] | Activity (Jurkat [19]) [%] | Activity (Jurkat [20]) [%] | further results
O=C(CCCCCCC(=O)Nc1ccccc1)NO [VORINOSTAT] | 1.03 | 6.9 | 15.6 | 20.4 | 157988 | 125484 | 12.3 | 48.9 | 25.9 | 35.9 | 7.46 | 35.9 | 19.7 | 95463 | 14.9 | 53518 | 19.9 | 62.6 | 31.6 | 0.412 | Activity (Jurkat [21]): 60.8%
O=c1cc(-c2ccccc2)cccc1O | 0.186 | 65.9 | 14.6 | 16.3 | 110650 | 80438 | 2.58 | 13.9 | 71.5 | 0.4 | 66.5 | 0.4 | 1.25 | 71048 | 4.35 | 73949 | 15.8 | 99.4 | 10.2 | 0.0285 | Flu intensity [22]: 2.12; Flu intensity [23]: 24; Activity (Jurkat [21]): 13.4%; inhibition [24]: inactive
O=c1c(O)ccccc1-c1ccccc1 | 0.513 | 64.2 | 13.3 | 22.3 | 97513 | 76948 | 1.81 | 13.9 | 64.3 | 0.43 | 70.2 | 0.434 | 1.39 | 105357 | 2.97 | 88661 | 13.3 | 98.9 | 11.1 | 0.158 | Activity (Jurkat [25]): Active; Flu intensity [22]: 13.7; Flu intensity [23]: 24.6; Activity (Jurkat [26]): inactive; Activity (Jurkat [21]): 18.5%; inhibition [24]: inactive
